Converted amounts (≈) assume the structure as drawn.
Tests used:
Type in all cases: functional
Bacillus subtilis = test: Compound was tested for antibacterial activity against Bacillus subtilis ATCC E6051
Outline: (§1)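 MICs were found by agar dilution. Test compounds were dissolved in water or in dimethyl sulfoxide, and the mixture was added to the agar before it set.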

Bacillus cereus = test: Compound was tested for antibacterial activity against Bacillus cereus WSU-60; outline: as §1
[1] = tested on: Corynebacterium diphtheriae; test: Compound was tested for antibacterial activity against Corynebacterium diphtheria WSU; outline: as §1
Rattus norvegicus = organism: Rattus norvegicus; test: Compound was tested for effect of glycoside on superoxide production in rat heart sarcosomes; parameters: unit not given here
Outline: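 Male Sprague-Dawley rat ventricles were homogenized in 100 mM KCl, 5 mM histidine, pH 7.3. The microsomal (sarcosomal) pellet was taken at 100000g and resuspended in 0.15 M K3PO4, 1 mM EDTA, pH 7.4. Sarcosomes came from six rats prepared concurrently. Each 1 mL reaction held acetylated cytochrome c (38-53 nmol), 300-500 µg protein and 0.1 mM compound. NADPH started the reaction. A550 rise was followed at 37 °C and reported as mean ± SEM, N = 3, with an F test.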

Staphylococcus aureus [2] = test: Compound was tested for antibacterial activity against Staphylococcus aureus WSU-196E; outline: as §1
Staphylococcus aureus [3] = test: Compound was tested for antibacterial activity against Staphylococcus aureus ATCC 25923; outline: as §1
Staphylococcus aureus [4] = test: Compound was tested for antibacterial activity against Staphylococcus aureus ATCC 9144; outline: as §1
Streptococcus pyogenes = test: Compound was tested for antibacterial activity against Strep. pyogenes ATCC 19615; outline: as §1
[5] = tested on: Staphylococcus epidermidis; test: Compound was tested for antibacterial activity against Staph. epidermidis ATCC 12228; outline: as §1

MIC (Bacillus subtilis) | MIC (Bacillus cereus) | MIC [1] | MIC (Staphylococcus aureus [2]) | MIC (Staphylococcus aureus [3]) | MIC (Staphylococcus aureus [4]) | MIC (Streptococcus pyogenes) | MIC [5] | Compound | Activity (Rattus norvegicus)
> 200 µg/mL | 200 µg/mL (≈ 479 µM) | 100 µg/mL (≈ 240 µM) | > 200 µg/mL | > 200 µg/mL | 50 µg/mL (≈ 120 µM) | 10 µg/mL (≈ 24 µM) | 20 µg/mL (≈ 47.9 µM) | NC1C(OCc2cc(O)c3c(c2)C(=O)c2cccc(O)c2C3=O)OC(O)C(O)C1O (configuration not stated) | 10.1
50 µg/mL (≈ 120 µM) | 50 µg/mL (≈ 120 µM) | 100 µg/mL (≈ 240 µM) | > 200 µg/mL | 100 µg/mL (≈ 240 µM) | 50 µg/mL (≈ 120 µM) | 10 µg/mL (≈ 24 µM) | 20 µg/mL (≈ 47.9 µM) | NC1C(OCc2cc(O)c3c(c2O)C(=O)c2ccccc2C3=O)OC(O)C(O)C1O (configuration not stated) | 12.8
50 µg/mL (≈ 120 µM) | 50 µg/mL (≈ 120 µM) | 50 µg/mL (≈ 120 µM) | 200 µg/mL (≈ 479 µM) | 100 µg/mL (≈ 240 µM) | 200 µg/mL (≈ 479 µM) | 50 µg/mL (≈ 120 µM) | 50 µg/mL (≈ 120 µM) | NC1C(OCc2ccc3c(c2O)C(=O)c2c(O)cccc2C3=O)OC(O)C(O)C1O (configuration not stated) | 10.5
> 200 µg/mL | > 200 µg/mL | > 200 µg/mL | > 200 µg/mL | > 200 µg/mL | > 200 µg/mL | 100 µg/mL (≈ 259 µM) | 200 µg/mL (≈ 519 µM) | NC1C(OCc2ccc3c(c2)C(=O)c2ccccc2C3=O)OC(O)C(O)C1O (configuration not stated) | 2.31
50 µg/mL (≈ 125 µM) | 100 µg/mL (≈ 249 µM) | 100 µg/mL (≈ 249 µM) | 200 µg/mL (≈ 498 µM) | 200 µg/mL (≈ 498 µM) | 200 µg/mL (≈ 498 µM) | 20 µg/mL (≈ 49.8 µM) | 20 µg/mL (≈ 49.8 µM) | NC1C(OCc2ccc3c(c2O)C(=O)c2ccccc2C3=O)OC(O)C(O)C1O (configuration not stated) | 5.49
< 5 µg/mL | < 5 µg/mL | < 5 µg/mL | < 5 µg/mL | 20 µg/mL (≈ 37.9 µM) | < 5 µg/mL | < 5 µg/mL | < 5 µg/mL | COc1cccc2c1C(=O)c1c(O)c3c(c(O)c1C2=O)C[C@@](O)(C(C)=O)C[C@@H]3O[C@H]1C[C@H](N)[C@H](O)[C@H](C)O1 [DAUNORUBICIN] | 2.76
20 µg/mL (≈ 36.8 µM) | 10 µg/mL (≈ 18.4 µM) | 20 µg/mL (≈ 36.8 µM) | 10 µg/mL (≈ 18.4 µM) | 200 µg/mL (≈ 368 µM) | 20 µg/mL (≈ 36.8 µM) | < 5 µg/mL | < 5 µg/mL | COc1cccc2c1C(=O)c1c(O)c3c(c(O)c1C2=O)C[C@@](O)(C(=O)CO)C[C@@H]3O[C@H]1C[C@H](N)[C@H](O)[C@H](C)O1 [DOXORUBICIN] | –

From ChEMBL document CHEMBL1123433, “Synthesis of anthraquinonyl glucosaminosides and studies on the influence of aglycone hydroxyl substitution on superoxide generation, DNA binding, and antimicrobial properties” (J Med Chem, 1986)
